Laboratory results from ChEMBL document CHEMBL3244375, “Hypolipidemic arylthioalkanoic acids” (J Med Chem, 1977).

What was measured:
Rattus norvegicus [1] = assay: Hypolipidemic activity in Sprague-Dawley rat assessed as reduction in serum cholesterol level at 0.25 % compound administered in diet for 14 days relative to control; format: functional; parameters: scale not given: the % may be the effect or the level left
Summary of the method: (§1)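 Test compound mixed into feed, given ad libitum to rats for 14 days; controls received feed alone. Rats then weighed and killed by decapitation; blood collected and serum cholesterol and triglycerides measured by previously described methods. Data reported as mg% serum with SD per group, % change versus control; significance by Student's t test. Dose-response groups of eight rats.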

Rattus norvegicus [2] = assay: Hypolipidemic activity in Sprague-Dawley rat assessed as reduction in serum triglyceride level at 0.25 % compound administered in diet for 14 days relative to control; format: functional; parameters: scale not given: the % may be the effect or the level left; summary of the method: as §1
Rattus norvegicus [3] = assay: Toxicity in Sprague-Dawley rat assessed as increase in liver weight at 0.25 % compound administered in diet for 14 days relative to control; format: organism-based; settings: in vivo, po, 336 h
Summary of the method: (§2)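 Rats fed compound-containing diet ad libitum for 14 days alongside feed-only controls, eight rats per group in the dose-response study. At sacrifice by decapitation, liver removed and weighed. Change from controls scored semi-quantitatively, each + or − sign representing about a 10% change.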

Rattus norvegicus [4] = assay: Hypolipidemic activity in Sprague-Dawley rat assessed as reduction in serum cholesterol level at 0.125 % compound administered in diet for 14 days relative to control; format: functional; parameters: scale not given: the % may be the effect or the level left; summary of the method: as §1
Rattus norvegicus [5] = assay: Hypolipidemic activity in Sprague-Dawley rat assessed as reduction in serum triglyceride level at 0.125 % compound administered in diet for 14 days relative to control; format: functional; parameters: scale not given: the % may be the effect or the level left; summary of the method: as §1
Rattus norvegicus [6] = assay: Toxicity in Sprague-Dawley rat assessed as increase in liver weight at 0.125 % compound administered in diet for 14 days relative to control; format: organism-based; settings: in vivo, po, 336 h; summary of the method: as §2
[7] = Retardation factor of the compound by thin layer chromatography; format: physicochemical
Rattus norvegicus [8] = assay: Toxicity in Sprague-Dawley rat assessed as mortality at 0.125 % compound administered in diet for 14 days relative to control; format: organism-based; settings: in vivo, po, 336 h
Summary of the method: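 Compound mixed into rat feed and given ad libitum for 14 days; control groups received feed alone. At the end of the period, animals were weighed and killed by decapitation, blood was collected, and the liver was removed and weighed.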

Rattus norvegicus [9] = assay: Hypolipidemic activity in Sprague-Dawley rat assessed as reduction in serum cholesterol level at 0.03 % compound administered in diet for 14 days relative to control; format: functional; parameters: scale not given: the % may be the effect or the level left; summary of the method: as §1
[10] = Toxicity in mouse; format: organism-based; settings: in vivo
[11] = Toxicity in rat; format: organism-based; settings: in vivo
Rattus norvegicus [12] = assay: Hypolipidemic activity in Sprague-Dawley rat assessed as reduction in serum cholesterol level at 0.06 % compound administered in diet for 14 days relative to control; format: functional; parameters: scale not given: the % may be the effect or the level left; summary of the method: as §1
Rattus norvegicus [13] = assay: Hypolipidemic activity in Sprague-Dawley rat assessed as reduction in serum triglyceride level at 0.03 % compound administered in diet for 14 days relative to control; format: functional; parameters: scale not given: the % may be the effect or the level left; summary of the method: as §1
Rattus norvegicus [14] = assay: Hypolipidemic activity in Sprague-Dawley rat assessed as reduction in serum triglyceride level at 0.06 % compound administered in diet for 14 days relative to control; format: functional; parameters: scale not given: the % may be the effect or the level left; summary of the method: as §1

SMILES	Activity (Rattus norvegicus [1])	Activity (Rattus norvegicus [2])	Activity (Rattus norvegicus [4])	Activity (Rattus norvegicus [5])	Activity (Rattus norvegicus [6])	further results
CC(C)(C)c1cc(SCC(=O)O)cc(C(C)(C)C)c1O	-16%	–	–	–	–	–
CC(Sc1cc(C(C)(C)C)c(O)c(C(C)(C)C)c1)C(=O)O (configuration not stated)	-32%	-78%	–	–	–	Activity (Rattus norvegicus [3]): 30%
CCC(Sc1cc(C(C)(C)C)c(O)c(C(C)(C)C)c1)C(=O)O (configuration not stated)	-37%	-74%	–	–	–	Activity (Rattus norvegicus [3]): 40%
CCCC(Sc1cc(C(C)(C)C)c(O)c(C(C)(C)C)c1)C(=O)O (configuration not stated)	–	–	-3%	-72%	30%	–
CCCCCC(Sc1cc(C(C)(C)C)c(O)c(C(C)(C)C)c1)C(=O)O (configuration not stated)	-24%	-53%	–	–	–	Activity (Rattus norvegicus [3]): 10%
CC(C)(Sc1cc(C(C)(C)C)c(O)c(C(C)(C)C)c1)C(=O)O	-21%	-66%	–	–	–	Activity (Rattus norvegicus [3]): 40%
CCC(C)(Sc1cc(C(C)(C)C)c(O)c(C(C)(C)C)c1)C(=O)O (configuration not stated)	-32%	-80%	–	–	–	Activity (Rattus norvegicus [3]): 40%
CCCC(C)(Sc1cc(C(C)(C)C)c(O)c(C(C)(C)C)c1)C(=O)O (configuration not stated)	–	–	12%	-55%	30%	–
CCCCC(C)(Sc1cc(C(C)(C)C)c(O)c(C(C)(C)C)c1)C(=O)O (configuration not stated)	–	–	8%	-66%	20%	–
CCCCCC(C)(Sc1cc(C(C)(C)C)c(O)c(C(C)(C)C)c1)C(=O)O (configuration not stated)	–	–	-10%	-60%	10%	–
CCCCCCC(C)(Sc1cc(C(C)(C)C)c(O)c(C(C)(C)C)c1)C(=O)O (configuration not stated)	–	–	17%	-73%	10%	–
CCOC(=O)C(CC)Sc1cc(C(C)(C)C)c(O)c(C(C)(C)C)c1 (configuration not stated)	-5%	-55%	13%	-43%	–	Activity (Rattus norvegicus [3]): 10%
CCCC(Sc1cc(C(C)(C)C)c(O)c(C(C)(C)C)c1)C(=O)OCC (configuration not stated)	0%	-54%	–	–	–	Activity (Rattus norvegicus [3]): 0%
CCOC(=O)C(C)(C)Sc1cc(C(C)(C)C)c(O)c(C(C)(C)C)c1	-23%	-60%	–	–	–	Activity (Rattus norvegicus [3]): 20%
CCCCC(Sc1ccccc1)C(=O)O (configuration not stated)	–	–	-16%	-37%	0%	deltaRm [7]: 0
CCCCC(Sc1ccc(Cl)cc1)C(=O)O (configuration not stated)	–	–	-16%	-41%	0%	deltaRm [7]: 0.25
CCCCC(Sc1ccc(C)cc1)C(=O)O (configuration not stated)	–	–	-11%	-23%	0%	deltaRm [7]: 0.23
CCCCC(Sc1ccc(OC)cc1)C(=O)O (configuration not stated)	–	–	-12%	-45%	0%	deltaRm [7]: 0.08
CCCCC(Sc1ccc(Br)c(C)c1)C(=O)O (configuration not stated)	–	–	-17%	-49%	20%	deltaRm [7]: 0.51

SMILES	Activity (Rattus norvegicus [1])	Activity (Rattus norvegicus [2])	Activity (Rattus norvegicus [4])	Activity (Rattus norvegicus [5])	Activity (Rattus norvegicus [6])	further results
CCCCC(Sc1cc(C(C)(C)C)cc(C(C)(C)C)c1)C(=O)O (configuration not stated)	-20%	-41%	-23%	-58%	20%	deltaRm [7]: 1.18
CCCCC(Sc1cc(C2CCCC2)c(O)c(C2CCCC2)c1)C(=O)O (configuration not stated)	–	–	-11%	-16%	Non-toxic	deltaRm [7]: 0.94
CCCCC(Sc1cc(C2CCCCC2)c(O)c(C2CCCCC2)c1)C(=O)O (configuration not stated)	–	–	-3%	5%	Non-toxic	deltaRm [7]: 1.1
CC(C)(Sc1cc(C(C)(C)C)cc(C(C)(C)C)c1)C(=O)O	–	–	-31%	-63%	30%	–
CCCC(C)(Sc1cc(C(C)(C)C)cc(C(C)(C)C)c1)C(=O)O (configuration not stated)	–	–	-29%	-80%	40%	–
CCCCCC(C)(Sc1cc(C(C)(C)C)cc(C(C)(C)C)c1)C(=O)O (configuration not stated)	–	–	-27%	-73%	20%	–
CCCCCCC(C)(Sc1cc(C(C)(C)C)cc(C(C)(C)C)c1)C(=O)O (configuration not stated)	–	–	-38%	-68%	30%	–
CC(C)(C)c1cc(OCC(=O)O)cc(C(C)(C)C)c1O	–	–	13%	-50%	–	–
CC(Oc1cc(C(C)(C)C)c(O)c(C(C)(C)C)c1)C(=O)O (configuration not stated)	–	–	–	–	–	Activity (Rattus norvegicus [8]): Toxic
CCC(Oc1cc(C(C)(C)C)c(O)c(C(C)(C)C)c1)C(=O)O (configuration not stated)	–	–	6%	38%	–	–
CCCCC(Oc1cc(C(C)(C)C)c(O)c(C(C)(C)C)c1)C(=O)O (configuration not stated)	–	–	-7%	-38%	20%	–
CCCCC(Oc1cc(C(C)(C)C)c(O)c(C(C)(C)C)c1)C(=O)OCC (configuration not stated)	–	–	-13%	-28%	10%	–
CCCCC(C(=O)O)S(=O)(=O)c1cc(C(C)(C)C)c(O)c(C(C)(C)C)c1 (configuration not stated)	-17%	-44%	-14%	-36%	20%	–
CCCCC(C(=O)O)c1cc(C(C)(C)C)c(O)c(C(C)(C)C)c1 (configuration not stated)	–	–	-20%	-24%	–	–
CCCCC(C(=O)OCC)c1cc(C(C)(C)C)c(O)c(C(C)(C)C)c1 (configuration not stated)	–	–	-2%	-10%	–	–
CCCCC(Sc1cc(C(C)(C)C)c(O)c(C(C)(C)C)c1)C(=O)O (racemic)	-30%	-69%	-32%	-66%	10%	Activity (Rattus norvegicus [3]): 20%; Activity (Rattus norvegicus [9]): -21%; LD50 [10]: 5000 mg/kg; LD50 [11]: 7200 mg/kg; deltaRm [7]: 0.96; Activity (Rattus norvegicus [12]): -28%; Activity (Rattus norvegicus [13]): -35%; Activity (Rattus norvegicus [14]): -61%
CCOC(=O)C(C)(C)Oc1ccc(Cl)cc1 [CLOFIBRATE]	-28%	-50%	–	–	–	Activity (Rattus norvegicus [3]): 20%
CC(C)(Sc1cc(C(C)(C)C)c(O)c(C(C)(C)C)c1)Sc1cc(C(C)(C)C)c(O)c(C(C)(C)C)c1 [PROBUCOL]	38%	-33%	–	–	–	Activity (Rattus norvegicus [3]): 0%
